In series [1] the test system is Rattus norvegicus. Kind of series: Reversal of neuromuscular blocking activity in Wistar rat tibialis muscle assessed as time of onset of reversal at 100 mg/kg, ip in presence of physostigmine. Format: functional.
Series [2] relates to Gallus gallus. Kind of series: Neuromuscular blocking activity in ip dosed chicks assessed as induction of flaccid paralysis. The format is functional. Put shortly: (§1)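 4-day-old chicks (50 g) receive a single submaximal dose i.p., taken from the rat twitch study (0.15 mmol/kg). The type of paralysis, flaccid or spastic, is noted. The onset of head drop and of complete paralysis is timed after administration. Atracurium and succinylcholine serve as positive controls.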

The test system of series [3] is Rattus norvegicus. Put plainly: Neuromuscular blocking activity in Wistar rat tibialis muscle assessed as reduction in electrically-induced twitches by measuring time of onset at 100 mg/kg, ip. The format is functional. Put shortly: (§2)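 Male Wistar rats (250 g, N = 4-8 per group) anaesthetized with urethane (25% in water, 1.25 g/kg i.p.). Tracheal cannula with artificial room-air ventilation at 90 breaths/min, 20 c.c./kg. Rectal temperature held at 37 ± 1 °C. Tibialis twitch tension is expressed as % of pre-drug amplitude. Drug is given i.p. in DMSO or water, 1-100 mg/kg; ED50 and 90%-depression dose derived; mean ± S.E.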

Series [4] deals with Rattus norvegicus. Put plainly: Neuromuscular blocking activity in Wistar rat tibialis muscle assessed as reduction in electrically-induced twitches by measuring time required for 90% blockage at 100 mg/kg, ip. The format is functional. In short, it runs like this: as §2
The test system of series [5] is Rattus norvegicus. Kind of series: Neuromuscular blocking activity in Wistar rat tibialis muscle assessed as reduction in tetanus stimulated muscle twitches at 100 mg/kg, ip. Format: functional, organism-based. In short, it runs like this: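 Male Wistar rats (250 g, N = 4-8 per group) anaesthetised with urethane (1.25 g/kg i.p.), tracheally cannulated and ventilated with room air at 90 breaths/min. Tibialis twitch tension recorded with body temperature kept at 37 ± 1 °C. Tetanus given at 30 Hz for 5-10 s. Drug given i.p. in DMSO or water at 1-100 mg/kg. Twitches expressed as % of pre-drug amplitude.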

In series [6] the test system is Gallus gallus. Kind of series: Neuromuscular blocking activity in chicks assessed as induction of flaccid paralysis by measuring time of onset of muscle relaxation at 0.15 mmol/Kg, ip administered as single dose. Format: functional. In short, it runs like this:
as §1

The subject of series [7] is Rattus norvegicus. Kind of series: Neuromuscular blocking activity in against electrically-induced twitches in Wistar rat tibialis muscle assessed as time duration of muscle block at 100 mg/kg, ip. Format: functional. Put shortly:
as §2

Series [8] concerns Rattus norvegicus. Put plainly: Neuromuscular blocking activity in Wistar rat tibialis muscle assessed as reduction in electrically-induced twitches by measuring time required for 50% blockage at 100 mg/kg, ip. The format is functional. In short, it runs like this:
as §2

Series [9] relates to Rattus norvegicus. Kind of series: Reversal of neuromuscular blocking activity against electrically induced twitches in Wistar rat tibialis muscle at 100 mg/kg, ip in presence of physostigmine relative to control. Format: functional.
The test system of series [10] is Rattus norvegicus. Kind of series: Neuromuscular blocking activity in ip dosed Wistar rat tibialis muscle assessed as reduction in electrically-induced twitches. Format: functional. In short, it runs like this:
as §2

The test system of series [11] is Gallus gallus. Put plainly: Neuromuscular blocking activity in chicks assessed as induction of flaccid paralysis by measuring time of onset of head drop at 0.15 mmol/Kg, ip administered as single dose. Format: functional. Put shortly: as §1
Series [12] is described as follows: Toxicity in ip dosed mouse measured for 72 hrs. The format is organism-based. The note with it: in vivo. In short, it runs like this: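 Male mice, grouped, given i.p. doses of 0.1-5 mmol/kg. Observed continuously for 6 h, then kept under observation for 72 h, with behavioural changes and deaths recorded. Percentage death per dose converted to probits to derive the LD50.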

Series [13] relates to Rattus norvegicus. Kind of series: Neuromuscular blocking activity in Wistar rat tibialis muscle assessed as reduction in electrically induced twitches at 100 mg/kg, ip in presence of physostigmine. The format is functional, organism-based.
Series [14] concerns Gallus gallus. Put plainly: Neuromuscular blocking activity in ip dosed chicks assessed as induction of spastic paralysis. The format is functional. Put shortly: as §1
For series [15], the system named is Gallus gallus. Put plainly: Neuromuscular blocking activity in chicks assessed as induction of spastic paralysis by measuring time of onset of muscle relaxation at 0.15 mmol/Kg, ip administered as single dose. The format is functional. Put shortly: as §1

Structures are written as SMILES. Calls of active or inactive are those of the source. The rule behind the calls is not given here.

Experimental findings from ChEMBL document CHEMBL5244203, “Thiadiazolodiazepine analogues as a new class of neuromuscular blocking agents: Synthesis, biological evaluation and molecular modeling study” (Eur J Med Chem, 2017) are described below.

One may read the ED50 as the dose at which the effect has come halfway, by size or by number of responders. As a reminder, the LD50 is the dose expected to kill half of the subjects tested.

As for `COc1ccc(CC2c3cc(OC)c(OC)cc3CC[N+]2(C)CCC(=O)OCCCCCOC(=O)CC[N+]2(C)CCc3cc(OC)c(OC)cc3C2Cc2ccc(OC)c(OC)c2)cc1OC.O=S(=O)([O-])c1ccccc1.O=S(=O)([O-])c1ccccc1` (configuration not stated) [ATRACURIUM BESYLATE], the Time was found to be 2 min in series [1]; 5 min in series [3]; 12 min in series [4]; 10 min in series [6]; 30 min in [7]; 8 min in series [8]. In addition, the Time in series [11] is on record as 5 min. Further, the ED50 in [2] and in series [10] was 16 µmol/kg throughout. In series [5], the result was Active. The Activity in series [9] is given as 100%.
In the case of `O=C1CCCN2N=C(c3ccc(Br)cc3)SC2=N1`, the Time was 1 min in series [1]; 3 min in series [3]; 10 min in [4]; 1 min in series [6]; 70 min in [7]; 7 min in series [8]. Besides, in series [11], the Time was found to be 0.25 min. Also, the ED50 in series [2] and in series [10] was 150 µmol/kg throughout. For the same molecule, the result in series [5] was Active. Moreover, the LD50 at 72 h in series [12] was 195 mg/kg. Besides, the Activity in series [9] worked out at 100%.
As to `O=C1CCCN2N=C(c3ccc(F)cc3)SC2=N1`, the result in series [13] was inactive. Further, the figures for the ED50 in series [2] and in series [10] were 300 µmol/kg and 360 µmol/kg, respectively. In addition, the Time in series [3] came to 10 min; in series [4], 28 min; in series [6], 15 min; in [7] it was 110 min; in series [8], 18 min; in series [11], 11 min. Also, the result in series [5] was Active.
On to `C[N+](C)(C)CCOC(=O)CCC(=O)OCC[N+](C)(C)C.[Cl-].[Cl-]` [SUCCINYLCHOLINE CHLORIDE], for which the result in [13] and in series [5] was inactive. In addition, the ED50 in series [14] and in series [10] was 30 µmol/kg each time. Besides, the Time in [3] turned out to be 2 min; in series [4], 5 min; in series [7], 20 min; in [8], 3 min; in [15], 0.5 min.
